{
  "source": "ChEMBL document CHEMBL4177575",
  "about": "(Bioorg Med Chem, 2017)",
  "key": {"A549 [1]": {"system": "A549", "test": "Induction of apoptosis in human A549 cells assessed as necrotic cell level at 3 uM incubated for 48 hrs by Annexin VFITC and propidium iodide staining based flow cytometry (reference value: 2.69%)", "assay_type": "functional", "how_it_was_run": "(§1)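 A549 cells seeded in RPMI 1640 and treated 48 h at 3, 6 or 12 µM. Cells then stained with Annexin V-FITC plus propidium iodide, 30 min at 4 °C in the dark, and analysed on a FACS Calibur flow cytometer.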"}, "A549 [2]": {"system": "A549", "test": "Induction of apoptosis in human A549 cells assessed as late apoptotic cell level at 12 uM incubated for 48 hrs by Annexin VFITC and propidium iodide staining based flow cytometry (reference value: 3.4%)", "assay_type": "functional", "how_it_was_run": "as §1"}, "A549 [3]": {"system": "A549", "test": "Induction of apoptosis in human A549 cells assessed as necrotic cell level at 12 uM incubated for 48 hrs by Annexin VFITC and propidium iodide staining based flow cytometry (reference value: 2.69%)", "assay_type": "functional", "how_it_was_run": "as §1"}, "[4]": {"target": "Serine/threonine-protein kinase B-raf (Homo sapiens, UniProt P15056)", "sequence (P15056 whole entry)": "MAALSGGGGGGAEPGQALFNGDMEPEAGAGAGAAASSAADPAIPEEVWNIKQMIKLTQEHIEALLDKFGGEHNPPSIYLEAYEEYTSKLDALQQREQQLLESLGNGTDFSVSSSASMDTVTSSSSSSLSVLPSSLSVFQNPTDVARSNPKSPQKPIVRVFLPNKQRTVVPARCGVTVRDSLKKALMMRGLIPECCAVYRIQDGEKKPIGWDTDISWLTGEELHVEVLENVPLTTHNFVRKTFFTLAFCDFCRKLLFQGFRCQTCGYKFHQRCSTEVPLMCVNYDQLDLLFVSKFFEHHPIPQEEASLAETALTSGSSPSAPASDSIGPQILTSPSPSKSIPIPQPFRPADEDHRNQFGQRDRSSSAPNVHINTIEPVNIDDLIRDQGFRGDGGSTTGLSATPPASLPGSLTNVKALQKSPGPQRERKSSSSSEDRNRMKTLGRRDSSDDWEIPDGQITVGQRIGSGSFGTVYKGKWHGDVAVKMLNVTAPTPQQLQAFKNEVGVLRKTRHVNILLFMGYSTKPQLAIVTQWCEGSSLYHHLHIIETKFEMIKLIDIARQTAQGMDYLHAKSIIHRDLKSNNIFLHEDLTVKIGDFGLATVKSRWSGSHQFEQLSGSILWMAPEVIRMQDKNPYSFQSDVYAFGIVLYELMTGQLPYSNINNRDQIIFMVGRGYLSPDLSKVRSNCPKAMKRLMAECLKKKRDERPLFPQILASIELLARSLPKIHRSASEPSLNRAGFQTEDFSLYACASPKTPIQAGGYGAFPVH", "test": "Inhibition of BRAF (unknown origin) incubated for 10 mins using FAM-labeled peptide and ATP by mobility shift assay"}, "A549 [5]": {"system": "A549", "test": "Induction of apoptosis in human A549 cells assessed as viable cell level at 6 uM incubated for 48 hrs by Annexin VFITC and propidium iodide staining based flow cytometry (reference value: 93.27%)", "assay_type": "functional", "how_it_was_run": "as §1"}, "HepG2": {"system": "HepG2", "test": "Cytotoxicity against human HepG2 cells assessed as reduction in cell viability incubated for 72 hrs by MTT assay", "assay_type": "functional, cell-based", "conditions": "HepG2, 72 h", "how_it_was_run": "(§2)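 Cells grown in MEM with 10% FBS; about 4×10^3 cells per well, pre-incubated 24 h at 37 °C in 5% CO2, then exposed to compound for 72 h. Seven concentrations, threefold serial dilution from 100 ug/mL initial. MTT at 5 µg/mL terminal concentration for 4 h; formazan dissolved in DMSO, absorbance read at 492 nm against 630 nm reference. IC50 is the average of two determinations.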"}, "[6]": {"target": "Vascular endothelial growth factor receptor 2 (Homo sapiens, UniProt P35968)", "sequence (P35968 whole entry)": "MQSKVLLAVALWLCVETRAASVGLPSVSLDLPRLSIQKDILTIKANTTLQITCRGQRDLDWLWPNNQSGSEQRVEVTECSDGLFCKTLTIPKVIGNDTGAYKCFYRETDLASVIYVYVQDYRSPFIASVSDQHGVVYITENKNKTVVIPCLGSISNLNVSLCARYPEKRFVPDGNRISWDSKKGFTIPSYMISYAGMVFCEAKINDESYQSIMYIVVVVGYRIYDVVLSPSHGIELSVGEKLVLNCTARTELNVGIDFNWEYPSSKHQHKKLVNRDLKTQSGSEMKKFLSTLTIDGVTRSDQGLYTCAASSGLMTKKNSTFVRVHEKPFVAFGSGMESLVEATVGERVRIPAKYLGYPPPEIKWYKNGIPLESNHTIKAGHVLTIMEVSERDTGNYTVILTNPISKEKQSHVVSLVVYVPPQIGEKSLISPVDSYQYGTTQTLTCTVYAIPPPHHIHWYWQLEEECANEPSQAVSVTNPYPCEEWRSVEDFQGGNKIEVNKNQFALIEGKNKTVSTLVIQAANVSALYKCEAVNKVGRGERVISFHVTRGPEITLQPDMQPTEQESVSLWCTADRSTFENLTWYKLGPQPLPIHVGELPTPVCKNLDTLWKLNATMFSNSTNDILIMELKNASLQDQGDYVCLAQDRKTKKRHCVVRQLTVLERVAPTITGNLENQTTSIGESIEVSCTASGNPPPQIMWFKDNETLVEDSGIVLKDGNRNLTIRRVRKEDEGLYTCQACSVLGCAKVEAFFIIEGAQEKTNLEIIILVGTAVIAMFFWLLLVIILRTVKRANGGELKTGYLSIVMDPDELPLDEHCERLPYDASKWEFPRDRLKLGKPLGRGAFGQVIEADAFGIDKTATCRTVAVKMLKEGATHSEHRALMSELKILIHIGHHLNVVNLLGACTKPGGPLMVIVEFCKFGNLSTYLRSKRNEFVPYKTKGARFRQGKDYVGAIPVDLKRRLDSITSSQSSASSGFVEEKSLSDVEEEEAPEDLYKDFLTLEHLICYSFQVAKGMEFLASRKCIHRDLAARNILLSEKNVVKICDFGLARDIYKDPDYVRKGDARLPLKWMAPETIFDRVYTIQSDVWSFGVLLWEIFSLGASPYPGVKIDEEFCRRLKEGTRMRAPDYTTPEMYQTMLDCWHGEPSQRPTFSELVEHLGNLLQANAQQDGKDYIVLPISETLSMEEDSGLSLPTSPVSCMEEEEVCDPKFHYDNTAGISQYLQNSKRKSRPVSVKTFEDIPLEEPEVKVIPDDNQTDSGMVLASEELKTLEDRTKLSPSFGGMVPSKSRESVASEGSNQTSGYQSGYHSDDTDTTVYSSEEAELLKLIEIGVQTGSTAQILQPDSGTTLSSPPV", "test": "Inhibition of VEGFR2 (unknown origin) incubated for 10 mins using FAM-labeled peptide and ATP by mobility shift assay"}, "[7]": {"target": "RAF proto-oncogene serine/threonine-protein kinase (Homo sapiens, UniProt P04049)", "sequence (P04049 whole entry)": "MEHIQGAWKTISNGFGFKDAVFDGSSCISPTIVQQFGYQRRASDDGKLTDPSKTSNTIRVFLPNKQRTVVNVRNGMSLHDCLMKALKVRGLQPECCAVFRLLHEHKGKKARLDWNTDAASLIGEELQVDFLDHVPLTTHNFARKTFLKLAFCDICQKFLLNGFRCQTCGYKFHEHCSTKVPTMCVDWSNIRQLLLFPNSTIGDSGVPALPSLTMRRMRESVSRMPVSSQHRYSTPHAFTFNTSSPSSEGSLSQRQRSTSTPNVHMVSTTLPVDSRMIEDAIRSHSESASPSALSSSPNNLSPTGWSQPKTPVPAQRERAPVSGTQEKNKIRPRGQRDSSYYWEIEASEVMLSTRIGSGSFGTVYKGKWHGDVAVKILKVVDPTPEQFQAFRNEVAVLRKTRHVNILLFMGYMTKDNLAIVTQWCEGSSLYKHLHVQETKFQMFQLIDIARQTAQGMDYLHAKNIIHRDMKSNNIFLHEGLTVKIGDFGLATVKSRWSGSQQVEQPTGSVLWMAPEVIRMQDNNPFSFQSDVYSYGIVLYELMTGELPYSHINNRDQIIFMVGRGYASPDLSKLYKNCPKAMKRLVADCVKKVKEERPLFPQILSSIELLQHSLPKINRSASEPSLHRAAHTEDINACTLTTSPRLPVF", "test": "Inhibition of CRAF (unknown origin) incubated for 10 mins using FAM-labeled peptide and ATP by mobility shift assay", "how_it_was_run": "(§3)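 Mobility shift assay in 384-well plates. Compound, diluted from a 500 μM DMSO stock, preincubated with enzyme 10 min at room temperature. FAM-labelled peptide and ATP then added and the reaction run at 28 °C. Stopped with EDTA-containing buffer and read on Caliper. Inhibition = (max−conversion)/(max−min)×100, with DMSO wells as max and enzyme-free wells as min.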"}, "A549 [8]": {"system": "A549", "test": "Induction of apoptosis in human A549 cells assessed as necrotic cell level at 6 uM incubated for 48 hrs by Annexin VFITC and propidium iodide staining based flow cytometry (reference value: 2.69%)", "assay_type": "functional", "how_it_was_run": "as §1"}, "A549 [9]": {"system": "A549", "test": "Induction of morphological changes in human A549 cells assessed as induction of chromatin condensation at 1.85 uM incubated for 12 hrs by acridine orange dye based inverted microscopy and fluorescence microscopy", "assay_type": "functional, cell-based", "how_it_was_run": "(§4)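 Untreated control included. A549 cells exposed 12 h at 1.85 μM, then single-stained with acridine orange. Nuclei and morphology examined by inverted and fluorescence microscopy.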"}, "A549 [10]": {"system": "A549", "test": "Induction of apoptosis in human A549 cells assessed as viable cell level at 12 uM incubated for 48 hrs by Annexin VFITC and propidium iodide staining based flow cytometry (reference value: 93.27%)", "assay_type": "functional", "how_it_was_run": "as §1"}, "A549 [11]": {"system": "A549", "test": "Cytotoxicity against human A549 cells assessed as reduction in cell viability incubated for 72 hrs by MTT assay", "assay_type": "functional, cell-based", "how_it_was_run": "as §2"}, "MCF7": {"system": "MCF7", "test": "Cytotoxicity against human MCF7 cells assessed as reduction in cell viability incubated for 72 hrs by MTT assay", "assay_type": "functional, cell-based", "how_it_was_run": "as §2"}, "A549 [12]": {"system": "A549", "test": "Induction of morphological changes in human A549 cells assessed as induction of nucleus bright green staining at 1.85 uM incubated for 12 hrs by acridine orange dye based inverted microscopy and fluorescence microscopy", "assay_type": "functional, cell-based", "how_it_was_run": "as §4"}, "[13]": {"target": "T1, Receptor-type tyrosine-protein kinase FLT3 (Homo sapiens, UniProt P36888)", "T1 sequence (P36888 whole entry)": "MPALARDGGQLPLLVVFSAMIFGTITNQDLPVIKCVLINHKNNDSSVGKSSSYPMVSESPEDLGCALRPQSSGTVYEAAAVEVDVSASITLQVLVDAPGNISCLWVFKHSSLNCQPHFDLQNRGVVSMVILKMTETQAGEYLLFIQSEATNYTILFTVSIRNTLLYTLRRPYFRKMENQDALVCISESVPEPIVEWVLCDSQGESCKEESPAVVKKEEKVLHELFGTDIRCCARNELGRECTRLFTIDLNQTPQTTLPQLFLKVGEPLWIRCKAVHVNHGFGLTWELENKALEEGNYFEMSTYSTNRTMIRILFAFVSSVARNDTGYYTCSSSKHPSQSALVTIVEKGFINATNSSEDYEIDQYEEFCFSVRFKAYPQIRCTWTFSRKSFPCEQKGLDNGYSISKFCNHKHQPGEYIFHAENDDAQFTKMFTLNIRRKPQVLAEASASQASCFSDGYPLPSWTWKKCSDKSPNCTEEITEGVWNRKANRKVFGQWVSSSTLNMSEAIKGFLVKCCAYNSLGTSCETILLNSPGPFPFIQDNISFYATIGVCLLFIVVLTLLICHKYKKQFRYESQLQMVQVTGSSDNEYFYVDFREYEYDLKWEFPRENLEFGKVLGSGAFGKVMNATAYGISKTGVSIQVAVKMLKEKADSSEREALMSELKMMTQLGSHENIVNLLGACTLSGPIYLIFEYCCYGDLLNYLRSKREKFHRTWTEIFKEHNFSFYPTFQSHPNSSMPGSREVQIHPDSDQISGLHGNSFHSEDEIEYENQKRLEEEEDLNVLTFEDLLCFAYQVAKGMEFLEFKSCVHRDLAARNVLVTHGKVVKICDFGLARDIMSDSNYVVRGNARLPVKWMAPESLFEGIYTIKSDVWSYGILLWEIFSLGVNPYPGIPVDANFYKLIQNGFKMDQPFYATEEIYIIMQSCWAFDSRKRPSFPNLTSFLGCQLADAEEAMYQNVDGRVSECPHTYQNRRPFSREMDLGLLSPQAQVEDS", "test": "Inhibition of FLT3 (unknown origin) incubated for 10 mins using FAM-labeled peptide and ATP by mobility shift assay", "how_it_was_run": "as §3, with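 “plates. Kinase buffer: 50 mM HEPES pH 7.5, 10 mM MgCl2, 0.0015% Brij-35, 2 mM DTT.” for “plates.”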"}, "A549 [14]": {"system": "A549", "test": "Induction of apoptosis in human A549 cells assessed as viable cell level at 3 uM incubated for 48 hrs by Annexin VFITC and propidium iodide staining based flow cytometry (reference value: 93.27%)", "assay_type": "functional", "how_it_was_run": "as §1"}, "A549 [15]": {"system": "A549", "test": "Induction of morphological changes in human A549 cells assessed as induction of DNA fragmentation at 1.85 uM incubated for 12 hrs by acridine orange dye based inverted microscopy and fluorescence microscopy", "assay_type": "functional, cell-based", "how_it_was_run": "as §4"}},
  "note": "Active and inactive are the calls of the source. The rule behind the calls is not given here.",
  "data": [
    {"compound": "CNC(=O)c1cc(Oc2ccc(C3=NNC(c4cccc(Br)c4)C3)cc2)ccn1", "note": "(centres undefined)", "values": [
      {"measurement": "Activity", "setting": "A549 [1]", "value": 4.49, "unit": "%"},
      {"measurement": "Activity", "setting": "A549 [2]", "value": 10.05, "unit": "%"},
      {"measurement": "Activity", "setting": "A549 [3]", "value": 2.45, "unit": "%"},
      {"measurement": "IC50", "setting": "[4]", "value": 3400, "unit": "nM"},
      {"measurement": "Activity", "setting": "A549 [5]", "value": 81.93, "unit": "%"},
      {"measurement": "IC50", "setting": "HepG2", "value": 1850, "unit": "nM"},
      {"measurement": "IC50", "setting": "[6]", "value": 560, "unit": "nM"},
      {"measurement": "IC50", "setting": "[7]", "value": 7900, "unit": "nM"},
      {"measurement": "Activity", "setting": "A549 [8]", "value": 1.24, "unit": "%"},
      {"measurement": "Activity", "setting": "A549 [9]", "value": "Active"},
      {"measurement": "Activity", "setting": "A549 [10]", "value": 75.55, "unit": "%"},
      {"measurement": "Activity", "setting": "A549 [11]", "value": "Dose-dependent effect"},
      {"measurement": "IC50", "setting": "A549 [11]; A549, 72 h", "value": 2840, "unit": "nM"},
      {"measurement": "Activity", "setting": "MCF7", "value": "Dose-dependent effect"},
      {"measurement": "IC50", "setting": "MCF7; MCF7, 72 h", "value": 1960, "unit": "nM"},
      {"measurement": "Activity", "setting": "A549 [12]", "value": "Active"},
      {"measurement": "IC50", "setting": "[13]", "value": 5200, "unit": "nM"},
      {"measurement": "Activity", "setting": "A549 [14]", "value": 88.8, "unit": "%"},
      {"measurement": "Activity", "setting": "A549 [15]", "value": "Active"}
    ]}
  ]
}
